Results taken from ChEMBL document CHEMBL4765349, “Design, synthesis and biological evaluation of novel N-sulfonylamidine-based derivatives as c-Met inhibitors via Cu-catalyzed three-component reaction” (Eur J Med Chem, 2020).
The source made the active and inactive calls. The rule behind the calls is not given here.

Tests used:
[1] = target: ALK tyrosine kinase receptor (Homo sapiens, UniProt Q9UM73); assay: Inhibition of ALK (unknown origin) using poly (Glu, Tyr)4:1 as substrate in presence of ATP measured after 30 mins by HTRF assay
Summary of the method: (§1)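 Kinase inhibition measured by homogeneous time-resolved fluorescence (HTRF) across a panel of Ron, ALK and other tyrosine kinases, with IC50 as the read-out.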

[2] = target: Vascular endothelial growth factor receptor 3 (Homo sapiens, UniProt P35916); assay: Inhibition of FLT-4 (unknown origin) using poly (Glu, Tyr)4:1 as substrate in presence of ATP measured after 30 mins by HTRF assay; summary of the method: as §1
Vascular endothelial growth factor receptor 3, sequence (P35916 whole entry): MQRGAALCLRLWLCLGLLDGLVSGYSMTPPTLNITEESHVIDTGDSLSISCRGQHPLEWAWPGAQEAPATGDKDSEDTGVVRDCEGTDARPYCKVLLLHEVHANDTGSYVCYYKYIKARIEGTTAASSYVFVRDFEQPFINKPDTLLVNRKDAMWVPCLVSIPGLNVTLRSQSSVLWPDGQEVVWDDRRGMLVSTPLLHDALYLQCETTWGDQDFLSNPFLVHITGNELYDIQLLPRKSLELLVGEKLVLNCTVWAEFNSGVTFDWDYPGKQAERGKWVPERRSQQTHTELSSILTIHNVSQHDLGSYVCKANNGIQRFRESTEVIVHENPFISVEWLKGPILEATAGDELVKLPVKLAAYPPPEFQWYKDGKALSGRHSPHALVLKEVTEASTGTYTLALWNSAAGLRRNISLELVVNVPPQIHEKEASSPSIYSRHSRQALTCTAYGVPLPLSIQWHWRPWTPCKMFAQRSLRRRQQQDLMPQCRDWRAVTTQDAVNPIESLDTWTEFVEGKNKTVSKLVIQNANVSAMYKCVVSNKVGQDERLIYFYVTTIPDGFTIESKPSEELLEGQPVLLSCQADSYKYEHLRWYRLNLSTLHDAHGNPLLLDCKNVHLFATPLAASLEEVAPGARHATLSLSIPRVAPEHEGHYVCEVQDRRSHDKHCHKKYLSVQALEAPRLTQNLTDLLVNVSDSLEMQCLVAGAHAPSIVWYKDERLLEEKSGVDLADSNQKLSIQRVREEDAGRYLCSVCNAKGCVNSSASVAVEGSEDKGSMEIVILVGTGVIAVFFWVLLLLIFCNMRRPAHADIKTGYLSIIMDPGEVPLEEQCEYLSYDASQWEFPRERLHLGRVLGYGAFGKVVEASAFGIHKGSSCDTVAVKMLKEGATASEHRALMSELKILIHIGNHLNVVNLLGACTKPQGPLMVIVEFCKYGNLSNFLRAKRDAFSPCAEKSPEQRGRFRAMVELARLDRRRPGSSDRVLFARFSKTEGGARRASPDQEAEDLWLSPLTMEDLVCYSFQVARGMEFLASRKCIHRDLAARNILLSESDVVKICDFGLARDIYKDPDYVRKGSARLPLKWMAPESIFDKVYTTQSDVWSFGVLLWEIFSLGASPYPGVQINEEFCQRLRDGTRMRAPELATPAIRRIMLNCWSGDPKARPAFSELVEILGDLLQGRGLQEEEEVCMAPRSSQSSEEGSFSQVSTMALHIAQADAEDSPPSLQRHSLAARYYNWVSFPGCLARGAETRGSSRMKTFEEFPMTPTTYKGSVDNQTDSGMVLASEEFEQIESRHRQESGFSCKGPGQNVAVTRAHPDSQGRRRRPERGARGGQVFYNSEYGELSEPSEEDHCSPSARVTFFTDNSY

[3] = tested on: A549; assay: Induction of apoptosis in human A549 cells assessed as late apoptosis measured after 12 hrs by Annexin V-FITC/ Propidium iodide stain based flow cytometry assay; type: functional, cell-based; conditions: dose 0.25-1 µM
Summary of the method: (§2)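 Cells double-stained with FITC-annexin V and propidium iodide, then flow cytometry gave the percentages of early and late apoptotic cells.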

[4] = Toxicity in Balb/c mouse assessed as survival rate at 100 mg/kg, ip measured after 15 days; type: organism-based; conditions: in vivo, time 15 day
Summary of the method: (§3)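 Acute toxicity: 8-week-old male BALB/c mice, randomized in groups of n = 10, given a single intraperitoneal injection on day zero (vehicle only, 100, 200, 300 or 400 mg/kg). A further untreated group served as normal control. Survival on day 15 was reported as a percentage.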

[5] = tested on: A549; assay: Induction of apoptosis in human A549 cells assessed as late apoptosis at 1 uM measured after 12 hrs by Annexin V-FITC/ Propidium iodide stain based flow cytometry assay relative to control; type: functional; summary of the method: as §2
[6] = Oral bioavailability in Balb/c mouse at 8 mg/kg measured after 24 hrs by LC/MS/MS analysis; type: ADME, organism-based; conditions: in vivo
Summary of the method: (§4)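 BALB/c mice dosed once orally at 8 mg/kg or intravenously at 2 mg/kg. Plasma concentration followed over time, and Cmax, Tmax, AUC0-∞, elimination half-life, clearance and oral bioavailability were derived from it.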

[7] = tested on: A549; assay: Induction of apoptosis in human A549 cells assessed as early apoptosis measured after 12 hrs by Annexin V-FITC/ Propidium iodide stain based flow cytometry assay; type: functional, cell-based; conditions: dose 0.25-1 µM; summary of the method: as §2
[8] = tested on: HUVEC; assay: cells; conditions: Homo sapiens, 72 h
[9] = Cmax in Balb/c mouse at 8 mg/kg, po measured after 24 hrs by LC/MS/MS analysis; type: ADME, organism-based; parameters: route oral, time 24 hrs, dose 8 mg/kg; conditions: in vivo; summary of the method: as §4
[10] = tested on: MKN-45; assay: Cytotoxicity against human MKN-45 cells assessed as inhibition of cell proliferation measured after 72 hrs by MTT assay; type: functional, cell-based; conditions: MKN-45, 72 h
[11] = Toxicity in Balb/c mouse assessed as anaphylactic response at 100 to 200 mg/kg, ip measured after 15 days; type: organism-based; conditions: in vivo, 360 h, dose 100-200 mg/kg, time 15 day
Summary of the method: (§5)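 Acute toxicity in 8-week-old male BALB/c mice, randomized into groups of n = 10. Single intraperitoneal dose on day 0 of vehicle or 100, 200, 300 or 400 mg/kg, plus an untreated control group. Mice watched for 15 days for deaths, abnormalities, anaphylactic or allergic reactions and body weight loss.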

[12] = Selectivity index, ratio of IC50 for human FHC cells assessed as inhibition of cell proliferation to IC50 of HT-29 cells assessed as inhibition of cell proliferation; type: toxicity; conditions: FHC cells versus HT-29 cells, read-out: Selectivity Index
[13] = Clearance in Balb/c mouse at 8 mg/kg, po measured after 24 hrs by LC/MS/MS analysis; type: ADME, organism-based; conditions: in vivo
Summary of the method: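 Clearance from the plasma profile of BALB/c mice after a single oral dose of 8 mg/kg.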

[14] = tested on: A549; assay: Induction of cell cycle arrest in human A549 cells assessed as increased accumulation of cells at G2/M phase measured after 24 hrs by Propidium iodide stain based Flow cytometry assay; type: functional; conditions: dose 0.25-1 µM
Summary of the method: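 A549 cells exposed to vehicle or 0.25, 0.5 or 1.0 µM compound. DNA content measured by propidium iodide staining with RNase and flow cytometry, and the G2/M fraction was scored.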

[15] = Toxicity in Balb/c mouse assessed as allergic reaction at 100 to 200 mg/kg, ip measured after 15 days; type: organism-based; conditions: in vivo, 360 h, dose 100-200 mg/kg, time 15 day; summary of the method: as §5
[16] = AUC (0 to infinity) in Balb/c mouse at 2 mg/kg, iv measured after 24 hrs by LC/MS/MS analysis; type: ADME, organism-based; parameters: route intravenous, time 24 hrs, dose 2 mg/kg; conditions: in vivo; summary of the method: as §4
[17] = target: Mast/stem cell growth factor receptor Kit (Homo sapiens, UniProt P10721); assay: Inhibition of c-Kit (unknown origin) using poly (Glu, Tyr)4:1 as substrate in presence of ATP measured after 30 mins by HTRF assay; summary of the method: as §1
Mast/stem cell growth factor receptor Kit, sequence (P10721 whole entry): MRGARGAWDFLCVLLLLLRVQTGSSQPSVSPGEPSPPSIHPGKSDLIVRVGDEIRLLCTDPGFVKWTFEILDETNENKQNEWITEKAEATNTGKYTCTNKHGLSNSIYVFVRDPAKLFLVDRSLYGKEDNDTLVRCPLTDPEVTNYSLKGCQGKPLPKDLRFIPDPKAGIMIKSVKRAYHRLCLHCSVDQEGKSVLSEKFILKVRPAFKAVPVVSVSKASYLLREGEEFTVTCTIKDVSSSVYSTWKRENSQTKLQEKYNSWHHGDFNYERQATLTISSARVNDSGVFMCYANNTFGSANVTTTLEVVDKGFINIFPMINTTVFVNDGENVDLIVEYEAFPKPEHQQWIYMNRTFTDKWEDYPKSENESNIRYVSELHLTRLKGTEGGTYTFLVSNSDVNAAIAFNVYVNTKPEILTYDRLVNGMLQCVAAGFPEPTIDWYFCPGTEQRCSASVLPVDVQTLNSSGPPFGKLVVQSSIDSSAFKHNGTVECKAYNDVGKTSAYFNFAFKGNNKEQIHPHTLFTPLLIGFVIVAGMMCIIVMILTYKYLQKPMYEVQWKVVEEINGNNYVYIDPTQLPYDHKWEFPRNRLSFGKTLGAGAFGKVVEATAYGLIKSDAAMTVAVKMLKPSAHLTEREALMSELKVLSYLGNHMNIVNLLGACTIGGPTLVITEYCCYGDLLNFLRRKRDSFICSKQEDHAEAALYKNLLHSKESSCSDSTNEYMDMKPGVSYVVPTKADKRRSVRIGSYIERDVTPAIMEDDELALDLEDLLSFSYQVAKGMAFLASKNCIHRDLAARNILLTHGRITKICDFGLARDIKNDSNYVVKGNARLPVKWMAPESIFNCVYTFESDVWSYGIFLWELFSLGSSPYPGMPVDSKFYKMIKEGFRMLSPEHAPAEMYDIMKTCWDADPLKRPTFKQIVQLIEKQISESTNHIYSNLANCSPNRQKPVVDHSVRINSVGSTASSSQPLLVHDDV

[18] = Tmax in Balb/c mouse at 8 mg/kg, po measured after 24 hrs by LC/MS/MS analysis; type: ADME, organism-based; conditions: in vivo; summary of the method: as §4
[19] = target: Platelet-derived growth factor receptor beta (Homo sapiens, UniProt P09619); assay: Inhibition of PDGFR beta (unknown origin) using poly (Glu, Tyr)4:1 as substrate in presence of ATP measured after 30 mins by HTRF assay; summary of the method: as §1
[20] = target: Macrophage-stimulating protein receptor (Homo sapiens, UniProt Q04912); assay: Inhibition of Ron (unknown origin) using poly (Glu, Tyr)4:1 as substrate in presence of ATP measured after 30 mins by HTRF assay; summary of the method: as §1
Macrophage-stimulating protein receptor, sequence (Q04912 25-304 limits assumed): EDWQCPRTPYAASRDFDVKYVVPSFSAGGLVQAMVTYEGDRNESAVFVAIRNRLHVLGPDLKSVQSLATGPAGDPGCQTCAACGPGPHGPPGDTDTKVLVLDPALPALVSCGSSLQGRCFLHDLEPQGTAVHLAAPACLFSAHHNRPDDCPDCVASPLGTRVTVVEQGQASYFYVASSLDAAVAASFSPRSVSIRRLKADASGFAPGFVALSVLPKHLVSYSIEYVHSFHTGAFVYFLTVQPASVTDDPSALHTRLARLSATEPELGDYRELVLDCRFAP
Macrophage-stimulating protein receptor, sequence (Q04912 310-1400 limits assumed): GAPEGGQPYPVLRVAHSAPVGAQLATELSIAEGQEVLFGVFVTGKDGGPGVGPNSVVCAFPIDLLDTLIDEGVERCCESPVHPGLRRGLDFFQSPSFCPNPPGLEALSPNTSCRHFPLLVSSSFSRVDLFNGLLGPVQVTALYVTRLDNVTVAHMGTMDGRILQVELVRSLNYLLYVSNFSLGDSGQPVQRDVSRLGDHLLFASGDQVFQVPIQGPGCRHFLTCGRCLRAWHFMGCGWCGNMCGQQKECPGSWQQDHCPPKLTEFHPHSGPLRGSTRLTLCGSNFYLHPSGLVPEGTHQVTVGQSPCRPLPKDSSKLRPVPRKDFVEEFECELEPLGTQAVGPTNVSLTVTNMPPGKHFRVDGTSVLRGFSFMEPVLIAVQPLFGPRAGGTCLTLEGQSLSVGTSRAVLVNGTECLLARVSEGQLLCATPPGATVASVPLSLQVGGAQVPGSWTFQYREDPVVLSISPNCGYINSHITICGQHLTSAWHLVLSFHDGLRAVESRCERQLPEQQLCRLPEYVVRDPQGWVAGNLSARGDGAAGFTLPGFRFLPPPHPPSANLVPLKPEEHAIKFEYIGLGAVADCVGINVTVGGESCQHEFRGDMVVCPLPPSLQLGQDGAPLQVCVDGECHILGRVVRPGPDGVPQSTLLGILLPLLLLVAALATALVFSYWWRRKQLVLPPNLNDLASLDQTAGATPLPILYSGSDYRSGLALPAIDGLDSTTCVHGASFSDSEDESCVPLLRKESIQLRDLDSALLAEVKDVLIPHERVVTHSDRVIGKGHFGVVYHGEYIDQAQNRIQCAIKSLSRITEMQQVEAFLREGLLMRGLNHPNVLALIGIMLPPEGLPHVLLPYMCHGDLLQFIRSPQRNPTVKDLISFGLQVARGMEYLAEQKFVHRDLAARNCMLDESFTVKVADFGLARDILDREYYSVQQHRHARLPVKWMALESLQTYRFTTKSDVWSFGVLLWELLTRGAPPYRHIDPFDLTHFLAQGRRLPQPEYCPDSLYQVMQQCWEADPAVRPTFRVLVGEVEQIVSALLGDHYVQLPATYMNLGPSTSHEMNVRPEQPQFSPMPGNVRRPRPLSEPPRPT

[21] = tested on: A549; assay: cells; conditions: Homo sapiens, A549, 72 h
[22] = AUC (0 to infinity) in Balb/c mouse at 8 mg/kg, po measured after 24 hrs by LC/MS/MS analysis; type: ADME, organism-based; parameters: route oral, time 24 hrs, dose 8 mg/kg; conditions: in vivo; summary of the method: as §4
[23] = Toxicity in Balb/c mouse assessed as no abnormality at 100 to 200 mg/kg, ip measured after 15 days; type: organism-based; conditions: in vivo, 360 h, dose 100-200 mg/kg, time 15 day; summary of the method: as §5
[24] = target: Hepatocyte growth factor receptor (Homo sapiens, UniProt P08581); assay: Inhibition of human c-MET phosphorylation in human A549 cells measured after 1 hr by western blot analysis; conditions: dose 2-8 µmol/L
Hepatocyte growth factor receptor, sequence (P08581 whole entry): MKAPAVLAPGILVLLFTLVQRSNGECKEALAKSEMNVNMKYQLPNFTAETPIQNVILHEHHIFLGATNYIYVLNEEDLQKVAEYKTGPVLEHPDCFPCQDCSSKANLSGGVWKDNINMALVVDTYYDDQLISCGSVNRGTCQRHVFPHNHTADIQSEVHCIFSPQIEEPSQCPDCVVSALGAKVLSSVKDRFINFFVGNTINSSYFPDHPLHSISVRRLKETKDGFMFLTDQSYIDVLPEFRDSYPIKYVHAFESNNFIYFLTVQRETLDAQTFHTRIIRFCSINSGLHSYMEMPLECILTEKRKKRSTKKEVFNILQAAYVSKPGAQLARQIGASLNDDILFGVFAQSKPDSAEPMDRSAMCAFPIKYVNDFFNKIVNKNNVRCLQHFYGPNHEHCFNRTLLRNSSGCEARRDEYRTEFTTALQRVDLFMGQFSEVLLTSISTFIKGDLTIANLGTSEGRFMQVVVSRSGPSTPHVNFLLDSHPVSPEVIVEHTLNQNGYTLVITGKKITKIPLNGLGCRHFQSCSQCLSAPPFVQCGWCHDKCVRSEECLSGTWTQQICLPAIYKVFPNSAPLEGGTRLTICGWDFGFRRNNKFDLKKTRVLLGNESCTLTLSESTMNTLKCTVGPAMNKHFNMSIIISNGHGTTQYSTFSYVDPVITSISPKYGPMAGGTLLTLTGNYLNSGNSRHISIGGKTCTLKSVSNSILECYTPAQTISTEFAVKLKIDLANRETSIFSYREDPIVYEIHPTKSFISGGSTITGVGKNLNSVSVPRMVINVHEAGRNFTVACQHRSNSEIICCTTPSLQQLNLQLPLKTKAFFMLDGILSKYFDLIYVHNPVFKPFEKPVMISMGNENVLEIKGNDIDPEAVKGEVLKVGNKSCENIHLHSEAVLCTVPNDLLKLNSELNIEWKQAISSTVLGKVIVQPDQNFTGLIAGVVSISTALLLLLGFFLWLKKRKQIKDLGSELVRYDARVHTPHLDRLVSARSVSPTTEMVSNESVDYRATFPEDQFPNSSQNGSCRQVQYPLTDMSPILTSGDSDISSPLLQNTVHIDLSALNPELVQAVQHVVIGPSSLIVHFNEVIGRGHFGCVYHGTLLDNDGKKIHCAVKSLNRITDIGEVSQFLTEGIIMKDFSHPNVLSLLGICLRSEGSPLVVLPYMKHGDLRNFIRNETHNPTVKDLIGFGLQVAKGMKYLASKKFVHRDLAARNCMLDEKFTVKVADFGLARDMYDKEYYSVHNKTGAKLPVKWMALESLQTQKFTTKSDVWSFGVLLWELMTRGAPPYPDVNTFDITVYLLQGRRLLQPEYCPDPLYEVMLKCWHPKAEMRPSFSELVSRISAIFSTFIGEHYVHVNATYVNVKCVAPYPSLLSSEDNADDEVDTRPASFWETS

[25] = Toxicity in Balb/c mouse assessed as survival rate at 200 mg/kg, ip measured after 15 days; type: organism-based; conditions: in vivo, time 15 day; summary of the method: as §3
[26] = tested on: FHC; assay: Cytotoxicity against human FHC cells assessed as inhibtion of cell proliferation measured after 72 hrs by MTT assay
[27] = Toxicity in Balb/c mouse assessed as survival rate at 300 mg/kg, ip measured after 15 days; type: organism-based; conditions: in vivo, time 15 day; summary of the method: as §3
[28] = Toxicity in Balb/c mouse assessed as body weight at 100 to 200 mg/kg, ip measured after 15 days; type: organism-based; conditions: in vivo, 360 h, dose 100-200 mg/kg, time 15 day; summary of the method: as §5
[29] = target: Epidermal growth factor receptor (Homo sapiens, UniProt P00533); assay: Inhibition of EGFR (unknown origin) using poly (Glu, Tyr)4:1 as substrate in presence of ATP measured after 30 mins by HTRF assay; summary of the method: as §1
[30] = tested on: A549; assay: Induction of apoptosis in human A549 cells assessed as early apoptosis at 1 uM measured after 12 hrs by Annexin V-FITC/ Propidium iodide stain based flow cytometry assay relative to control; type: functional; summary of the method: as §2
[31] = target: Platelet-derived growth factor receptor alpha (Homo sapiens, UniProt P16234); assay: Inhibition of PDGFR alpha (unknown origin) using poly (Glu, Tyr)4:1 as substrate in presence of ATP measured after 30 mins by HTRF assay; summary of the method: as §1

**Q.** Which IC50 [1] does the source give for COCC/C(=N\S(=O)(=O)Cc1ccc(Cl)cc1)Nc1ccc(Oc2ccnc3cc(OCCCN4CCOCC4)c(OC)cc23)c(F)c1 here?
**A.** Its IC50 is greater than 10000 nM.

**Q.** What about the IC50 [2] of the same molecule?
**A.** The IC50 was 358 nM.

**Q.** What about the Activity [3] of the same molecule?
**A.** Its Activity is “Dose-dependent effect”.

**Q.** And the survival at 360 h [4]?
**A.** The survival at 360 h was 100%.

**Q.** What about the Activity [5] of the same molecule?
**A.** The Activity was 30.99%.

**Q.** What about the bioavailability [6] of the same molecule?
**A.** The bioavailability was 74%.

**Q.** And the Activity [7]?
**A.** Its Activity is “Dose-dependent effect”.

**Q.** And the IC50 [8]?
**A.** Its IC50 is 1350 nM.

**Q.** What about the Cmax [9] of the same molecule?
**A.** Its Cmax is 1230 ng/mL.

**Q.** And the IC50 [10]?
**A.** Its IC50 is 480 nM.

**Q.** What about the Activity [11] of the same molecule?
**A.** Its Activity is “Non-Toxic”.

**Q.** What about the selectivity ratio [12] of the same molecule?
**A.** The selectivity ratio was 19.1.

**Q.** And the CL/F [13]?
**A.** Its CL/F is 19.7 mL/min/kg.

**Q.** What about the Activity [14] of the same molecule?
**A.** Its Activity is “Dose-dependent effect”.

**Q.** And the Activity [15]?
**A.** Its Activity is “Non-Toxic”.

**Q.** And the AUC [16]?
**A.** The AUC was 2.3 µg/h/mL.

**Q.** What about the IC50 [17] of the same molecule?
**A.** Its IC50 is 4.26 nM.

**Q.** What about the Tmax [18] of the same molecule?
**A.** Its Tmax is 2.5 h.

**Q.** What about the IC50 [19] of the same molecule?
**A.** The IC50 was 565 nM.

**Q.** And the IC50 [20]?
**A.** The IC50 was 412 nM.

**Q.** And the IC50 [21]?
**A.** Its IC50 is 280 nM.

**Q.** What about the AUC [22] of the same molecule?
**A.** Its AUC is 6.8 µg/h/mL.

**Q.** And the Activity [23]?
**A.** The Activity was “Non-Toxic”.

**Q.** And the inhibition [24]?
**A.** Its inhibition is “Active”.

**Q.** And the survival at 360 h [25]?
**A.** The survival at 360 h was 100%.

**Q.** And the IC50 [26]?
**A.** The IC50 was 6120 nM.

**Q.** And the survival at 360 h [27]?
**A.** Its survival at 360 h is 70%.

**Q.** What about the Activity [28] of the same molecule?
**A.** The Activity was “Non-Toxic”.

**Q.** What about the IC50 [29] of the same molecule?
**A.** The IC50 was greater than 10000 nM.

**Q.** And the Activity [30]?
**A.** The Activity was 15.69%.

**Q.** What about the IC50 [31] of the same molecule?
**A.** Its IC50 is 384 nM.
